# Results collected from several papers.
# Compare with care: the assays were run in different laboratories.
# Organism: Mycobacterium tuberculosis
# Effect on: microbial growth
SMILES,technique,strain,time,MIC
CCCCCCC/C=C\[C@H](O)C#CC#C[C@@H](O)CC,resazurin,ATCC35801 ERDMAN,7 days,49.5 mg/L
Cc1cc(C)n(C(=O)c2ccc(-n3c(C)ccc3C)cc2)n1,broth dilution,H37RV,21 days,8 mg/L
O=C1C(=NNc2nc(-c3ccccc3)cs2)C(N=Cc2ccccc2)=NN1c1ccccc1,resazurin,H37RV,,6.25 mg/L
Cc1ccc(C)n1-c1ccc(-c2nnco2)cc1,broth dilution,H37RV,21 days,4 mg/L
C=C[C@@]1(C)CC[C@@H]2C(C)(C)c3cccc4[nH]c5c(c34)[C@@]2(O)[C@]1(C#N)[C@H]1O[C@H]1C5(C)C,,H37RV,,11.3 µM
O=C(CNS(=O)(=O)c1ccccc1[N+](=O)[O-])N1CCN(C(c2ccc(F)cc2)c2ccc(F)cc2)CC1,,ATCC27294 H37RV,,> 25 mg/L
O=[N+]([O-])c1cn2c(n1)OC[C@@H](OCc1ccc(N3CCCCC3)cc1)C2,,H37RV,,0.4 to 0.8 mg/L
NNC(=O)c1ccncc1,,H37RV,5 days,0.3 µM
Cc1ccc(C)n1-c1ccc(-c2nnc(-c3ccc(Br)cc3)[nH]2)cc1,broth dilution,H37RV,21 days,2 mg/L
CCOC(=O)c1nnn(-c2cccc(NC(=O)Nc3ccc(Cl)c(Cl)c3)c2)c1C,,ATCC27294 H37RV,7 days,16 mg/L
[H]/N=C(/N)N[C@H]1[C@H](O)[C@@H](O)[C@H](O[C@@H]2O[C@@H](C)[C@](O)(C=O)[C@H]2O[C@@H]2O[C@@H](CO)[C@H](O)[C@@H](O)[C@@H]2NC)[C@@H](N/C(N)=N\[H])[C@@H]1O,,H37RV,,1.1 mg/L
[H]/N=C(/N)N[C@H]1[C@H](O)[C@@H](O)[C@H](O[C@@H]2O[C@@H](C)[C@](O)(C=O)[C@H]2O[C@@H]2O[C@@H](CO)[C@H](O)[C@@H](O)[C@@H]2NC)[C@@H](N/C(N)=N\[H])[C@@H]1O,resazurin,H37RV,,6.25 mg/L
O=[N+]([O-])c1ccc(/C(O)=C/C(=S)S)cc1,,ATCC27294 H37RV,8 days,7.8 mg/L
Cc1cn2c(C(=O)NCc3ccc(S(F)(F)(F)(F)F)cc3)c(C)nc2s1,,H37RV,5 days,0.4 µM
N#Cc1cc(C(F)(F)F)cc2c(=O)nc(N3CCN(CC4CCOC4)CC3)sc12 (stereo not drawn),resazurin,H37RV,,1.9 µM
CN[C@H](CC(C)C)C(=O)N[C@H]1C(=O)N[C@@H](CC(N)=O)C(=O)N[C@H]2C(=O)N[C@H]3C(=O)N[C@H](C(=O)N[C@H](C(=O)O)c4cc(O)cc(O)c4-c4cc3ccc4O)[C@H](O)c3ccc(c(Cl)c3)Oc3cc2cc(c3O[C@@H]2O[C@H](CO)[C@@H](O)[C@H](O)[C@H]2O[C@H]2C[C@](C)(N)[C@H](O)[C@H](C)O2)Oc2ccc(cc2Cl)[C@H]1O,resazurin,H37RA,14 days,65 mg/L
Cc1c(Cc2ccc(C(C)(C)C)cc2)c(=O)n2c([nH]c3ccccc32)c1C#N,broth dilution,H37RV,,1 mg/L
O=c1nc(N2CCN(CC3CCCCC3)CC2)sc2c([N+](=O)[O-])cc(C(F)(F)F)cc12,resazurin,H37RV,,0.002 µM
O=C(CCNS(=O)(=O)c1ccc([N+](=O)[O-])cc1)N1CCN(C(c2ccc(F)cc2)c2ccc(F)cc2)CC1,,ATCC27294 H37RV,,25 mg/L
O=C1C(=NNc2nc(-c3ccccc3)cs2)C(N=Cc2cccc(Cl)c2)=NN1c1ccccc1,resazurin,H37RV,5 days,12.9 µM
COC(=O)c1cc(-c2cccc(NC(=O)Nc3ccc(C)cc3)c2)on1,,ATCC27294 H37RV,7 days,0.5 mg/L
CO/N=C(\C(=O)N[C@@H]1C(=O)N2C(C(=O)O)=C(COC(C)=O)CS[C@H]12)c1csc(N)n1,resazurin,H37RA,14 days,16 mg/L
Cc1c(Cc2ccc(Cl)c(Cl)c2)c(=O)n2c([nH]c3ccccc32)c1C#N,broth dilution,H37RV,,0.5 mg/L
CO[C@H]1/C=C/O[C@@]2(C)Oc3c(C)c(O)c4c(O)c(c(/C=N/N5CCN(C)CC5)c(O)c4c3C2=O)NC(=O)/C(C)=C\C=C\[C@H](C)[C@H](O)[C@@H](C)[C@@H](O)[C@@H](C)[C@H](OC(C)=O)[C@@H]1C,broth dilution,,,0.4 mg/L
O=C1C(=NNc2nc(-c3ccccc3)cs2)C(N=Cc2ccccc2Cl)=NN1c1ccccc1,resazurin,H37RV,5 days,51.5 µM
CC1SC2(CCCCC2)N(NC(=O)c2[nH]c3ccc(Cl)cc3c2-c2ccccc2)C1=O (stereo not drawn),,ATCC27294 H37RV,,250 µM
C[C@H]1c2cccc(O)c2C(=O)C2=C(O)[C@]3(O)C(=O)C(C(N)=O)=C(O)[C@@H](N(C)C)[C@@H]3[C@@H](O)[C@@H]21,resazurin,H37RA,14 days,1 mg/L
COC(=O)c1cc(-c2cccc(NC(=O)Nc3ccc(F)c(F)c3)c2)on1,,ATCC27294 H37RV,7 days,0.5 mg/L
O=C1NN=C(N=Cc2ccccc2O)C1=NNn1c(-c2ccccc2)nc2ccccc2c1=O,resazurin,H37RV,,13.8 µM
O=C1C(=NNc2nc(-c3ccccc3)cs2)C(N=Cc2ccc(Cl)cc2)=NN1c1ccccc1,resazurin,H37RV,5 days,51.5 µM
COC(=O)c1cc(-c2cccc(NC(=O)Nc3cccc(F)c3)c2)on1,,ATCC27294 H37RV,7 days,2 mg/L
CC1(C)S[C@@H]2[C@H](NC(=O)[C@H](N)c3ccccc3)C(=O)N2[C@H]1C(=O)O,resazurin,H37RA,14 days,64 mg/L
CC(C)=CCCC(C)CC1CC(=O)c2ccc(O)cc2O1 (stereo not drawn),broth dilution,H37RV,,100 mg/L
COC(=O)c1cc(-c2cccc(NC(=S)Nc3ccc(C)cc3)c2)on1,,ATCC27294 H37RV,7 days,2 mg/L
O=C(c1cc2c(F)cc(F)cc2[nH]1)N1CCN(C(=O)C23CC4CC(CC(C4)C2)C3)CC1,resazurin,H37RV,,> 75 µM
CCC1CCC2(CC1)SC(C)C(=O)N2NC(=O)c1[nH]c2ccc(Cl)cc2c1-c1ccccc1 (stereo not drawn),,ATCC27294 H37RV,,1000 µM
CN[C@H](CC(C)C)C(=O)N[C@H]1C(=O)N[C@@H](CC(N)=O)C(=O)N[C@H]2C(=O)N[C@H]3C(=O)N[C@H](C(=O)N[C@H](C(=O)O)c4cc(O)cc(O)c4-c4cc3ccc4O)[C@H](O)c3ccc(c(Cl)c3)Oc3cc2cc(c3O[C@@H]2O[C@H](CO)[C@@H](O)[C@H](O)[C@H]2O[C@H]2C[C@](C)(N)[C@H](O)[C@H](C)O2)Oc2ccc(cc2Cl)[C@H]1O,,H37RV,14 days,12.5 mg/L
COC(=O)c1cc(-c2cccc(NC(=O)Nc3ccc(Cl)c(Cl)c3)c2)on1,,ATCC27294 H37RV,7 days,0.25 mg/L
CC[C@@H](CO)NCCN[C@@H](CC)CO,,H37RV,,5 mg/L
O=C(Nc1cccc(-c2cc(C(=O)O)no2)c1)Nc1ccc(Cl)c(Cl)c1,,ATCC27294 H37RV,7 days,64 mg/L
Cc1ccc(NC(=O)c2ccccc2)cc1Nc1nccn1-c1cc(NC2CCCC2)ncn1,,W4,,> 20 µM
CC1CC(C)(C)CC2(C1)SC(C)C(=O)N2NC(=O)c1[nH]c2ccc(Cl)cc2c1-c1ccccc1 (stereo not drawn),,ATCC27294 H37RV,,1000 µM
O=C1CC[C@@H]2CN(Cc3ccccc3)CC[C@@]23OC[C@H](C2CC2)N13,,H37RV,,37 µM
CC1CCCC2(C1)SC(C)C(=O)N2NC(=O)c1[nH]c2ccc(Cl)cc2c1-c1ccccc1 (stereo not drawn),,ATCC27294 H37RV,,500 µM
CCc1nc2ccc(Cl)cn2c1C(=O)NCc1cccc(S(F)(F)(F)(F)F)c1,,H37RV,5 days,0.28 µM
COC(=O)c1cc(-c2cccc(NC(=S)Nc3ccc(OC)cc3)c2)on1,,ATCC27294 H37RV,7 days,2 mg/L
CO[C@H]1/C=C/O[C@@]2(C)Oc3c(C)c(O)c4c(O)c(c(/C=N/N5CCN(C)CC5)c(O)c4c3C2=O)NC(=O)/C(C)=C\C=C\[C@H](C)[C@H](O)[C@@H](C)[C@@H](O)[C@@H](C)[C@H](OC(C)=O)[C@@H]1C,resazurin,H37RV,14 days,0.075 µM
C[C@H]1O[C@H](O[C@H]2CC[C@H](n3ccc(NC(=O)c4ccc(NC(=O)[C@@](C)(N)CO)cc4)nc3=O)O[C@@H]2C)[C@H](O)[C@@H](O)[C@@H]1N(C)C,,H37RA,,0.8 µM
Cc1ccc(C)n1-c1ccc(-c2nnc(-c3cccc([N+](=O)[O-])c3)[nH]2)cc1,broth dilution,H37RV,21 days,16 mg/L
CC1SC2(CCC(c3ccccc3)CC2)N(NC(=O)c2[nH]c3ccc(Cl)cc3c2-c2ccccc2)C1=O (stereo not drawn),,ATCC27294 H37RV,,7.8 µM
CC(C)[C@H]1CO[C@]23CCN(Cc4ccccc4)C[C@H]2CCC(=O)N13,resazurin,H37RV,7 days,5.73 µM
